Measured values: ChEMBL document CHEMBL4699593, “Identification of 2,4-Disubstituted Imidazopyridines as Hemozoin Formation Inhibitors with Fast-Killing Kinetics and In Vivo Efficacy in the Plasmodium falciparum NSG Mouse Model” (J Med Chem, 2020)
The source made the active and inactive calls. No cut-off for these calls is given here.

Legend:
[1] = test system: Plasmodium falciparum; test: Antiplasmodial activity against multidrug-sensitive asexual blood stage Plasmodium falciparum NF54 strain assessed as reduction in parasite growth after 72 hrs by NBT reagent based LDH assay; assay type: functional, organism-based; details: NF54, 72 h
[2] = test system: Plasmodium falciparum; test: Antimalarial activity against asexual blood stage Plasmodium falciparum assessed as reduction in parasitemia by measuring log parasite reduction ratio at 10 times IC50; assay type: functional
[3] = test system: Plasmodium falciparum; test: Antimalarial activity against asexual blood stage Plasmodium falciparum assessed as time required to show 99.9% reduction of parasitemia at 10 times IC50; assay type: functional
[4] = test system: Plasmodium falciparum; test: Antimalarial activity against asexual schizont stage of Plasmodium falciparum NF54 measured after 24 hrs by [3H]hypoxanthine incorporation assay; assay type: functional, organism-based
How it was run: (§1)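 Tested on a synchronized asexual blood-stage culture of P. falciparum, with IC50 determined separately for the ring and the schizont stage.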

[5] = test system: Plasmodium falciparum; test: Antimalarial activity against asexual ring stage of Plasmodium falciparum NF54 measured after 24 hrs by [3H]hypoxanthine incorporation assay; assay type: functional, organism-based; how it was run: as §1
[6] = test system: Plasmodium berghei; test: Antiplasmodial activity against luciferase-expressing Plasmodium berghei sporozoites liver stage infected in human HepG2 cells expressing GFP-CD81 fusion protein incubated for 48 hrs by luciferase reporter gene based bioluminescence assay; assay type: functional, organism-based; details: HepG2, 48 h
How it was run: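 Liver-stage activity was measured in vitro with rodent P. berghei sporozoites. Values are the mean of 3 technical replicates from the luciferase assay; individual values varied less than 2×.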

[7] = test system: Plasmodium falciparum; test: Antiplasmodial activity against early ring-stage synchronized Plasmodium falciparum assessed as decrease in hemozoin formation after 32 hrs by Giemsa-staining based haemocytometric counting method; assay type: functional, organism-based
[8] = Cmax in Balb/C mouse at 2 mg/kg, iv by LC-MS/MS analysis; assay type: ADME, organism-based; parameters: route intravenous, dose 2 mg/kg; details: in vivo
How it was run: (§2)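 Healthy Balb/c mice dosed i.v. or orally. Parameters come from non-compartmental analysis of compound concentration over time. […] Clearance is blood clearance (CL_b).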

[9] = Tmax in Balb/C mouse at 20 mg/kg, po by LC-MS/MS analysis; assay type: ADME, organism-based; details: in vivo
How it was run: (§3)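 Healthy Balb/c mice were given the compound i.v. or orally. Parameters come from non-compartmental analysis: AUC from 0 h to t_last, blood clearance, volume at steady state, terminal half-life, Tmax. Oral bioavailability F is derived from the i.v. and p.o. data.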

[10] = Terminal half life in Balb/C mouse at 20 mg/kg, po by LC-MS/MS analysis; assay type: ADME, organism-based; details: in vivo, read-out: beta t1/2 (converted); how it was run: as §3
[11] = Clearance in Balb/C mouse blood at 2 mg/kg, iv by LC-MS/MS analysis; assay type: ADME, organism-based; details: whole blood; how it was run: as §2
[12] = Tmax in Plasmodium falciparum 3D70087/N9 infected NSG mouse at 1.5 mg/kg, po by LC-MS/MS analysis; assay type: ADME, organism-based; details: in vivo
How it was run: (§4)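 P. falciparum-infected NSG mice received escalating single oral doses of 1.5, 5, 15, 50 and 100 mg/kg.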

[13] = Tmax in Plasmodium falciparum 3D70087/N9 infected NSG mouse at 50 mg/kg, po by LC-MS/MS analysis; assay type: ADME, organism-based; details: in vivo; how it was run: as §4
[14] = Cmax in Plasmodium falciparum 3D70087/N9 infected NSG mouse at 1.5 mg/kg, po by LC-MS/MS analysis; assay type: ADME, organism-based; parameters: route oral, dose 1.5 mg/kg; details: in vivo
How it was run: (§5)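 Oral (PO) dosing of NSG (NODscidIL2Rγnull) mice infected with P. falciparum. Cmax and AUC0–24 are taken from the infected-mouse PK analysis and are also expressed divided by dose.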

[15] = Cmax in Plasmodium falciparum 3D70087/N9 infected NSG mouse at 100 mg/kg, po by LC-MS/MS analysis; assay type: ADME, organism-based; parameters: route oral, dose 100 mg/kg; details: in vivo; how it was run: as §5
[16] = AUC (0 to 24 hrs) in Plasmodium falciparum 3D70087/N9 infected NSG mouse at 5 mg/kg, po by LC-MS/MS analysis; assay type: ADME, organism-based; parameters: time < 24 hr, route oral, dose 5 mg/kg; details: in vivo; how it was run: as §5
[17] = AUC (0 to 24 hrs) in Plasmodium falciparum 3D70087/N9 infected NSG mouse at 15 mg/kg, po by LC-MS/MS analysis; assay type: ADME, organism-based; parameters: time < 24 hr, route oral, dose 15 mg/kg; details: in vivo; how it was run: as §5
[18] = AUC (0 to 24 hrs) in Plasmodium falciparum 3D70087/N9 infected NSG mouse at 100 mg/kg, po by LC-MS/MS analysis; assay type: ADME, organism-based; parameters: time < 24 hr, route oral, dose 100 mg/kg; details: in vivo; how it was run: as §5
[19] = AUC (0 to 24 hrs) in Plasmodium falciparum 3D70087/N9 infected NSG mouse at 200 mg/kg, po by LC-MS/MS analysis; assay type: ADME, organism-based; parameters: time < 24 hr, route oral, dose 200 mg/kg; details: in vivo; how it was run: as §5
[20] = test system: Plasmodium falciparum; test: Antimalarial activity against Plasmodium falciparum 3D70087/N9 infected in NOD-SCID IL2Rgamma null mouse assessed as parasitemia at 50 mg/kg, po qd administered for 4 days measured on day 6 post-infection by microscopy based flow cytometry; assay type: functional, organism-based; details: time 4.0 day
How it was run: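 NSG mice were infected with P. falciparum and given oral compound once daily for 4 days at 50 mg/kg, starting three days after inoculation. Parasitemia was followed to day 6 post-infection against the limit of detection.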

[21] = test system: hERG; test: Selectivity index, ratio of IC50 for inhibition of human ERG by patch clamp method to IC50 for antiplasmodial activity against multidrug-sensitive asexual blood stage Plasmodium falciparum NF54; assay type: toxicity; details: read-out: Ratio IC50
[22] = Drug recovery in mouse urine by LC-MS/MS analysis; assay type: ADME, tissue-based; details: in vivo
[23] = Drug metabolism in mouse blood assessed as N-demethylation by LC-MS/MS analysis; assay type: ADME, tissue-based
[24] = test system: Plasmodium falciparum; test: Antimalarial activity against asexual blood stage Plasmodium falciparum assessed as reduction in parasitemia by measuring lag time at 10 times IC50; assay type: functional
[25] = Dose normalized Cmax in Plasmodium falciparum 3D70087/N9 infected NSG mouse at 15 mg/kg, po by LC-MS/MS analysis; assay type: ADME, organism-based; details: in vivo; how it was run: as §5
[26] = Dose normalized Cmax in Plasmodium falciparum 3D70087/N9 infected NSG mouse at 50 mg/kg, po by LC-MS/MS analysis; assay type: ADME, organism-based; details: in vivo; how it was run: as §4
[27] = Dose normalized Cmax in Plasmodium falciparum 3D70087/N9 infected NSG mouse at 100 mg/kg, po by LC-MS/MS analysis; assay type: ADME, organism-based; details: in vivo; how it was run: as §5
[28] = Dose normalized Cmax in Plasmodium falciparum 3D70087/N9 infected NSG mouse at 200 mg/kg, po by LC-MS/MS analysis; assay type: ADME, organism-based; details: in vivo; how it was run: as §5
[29] = Dose normalized AUC (0 to 24 hrs) in Plasmodium falciparum 3D70087/N9 infected NSG mouse at 1.5 mg/kg, po by LC-MS/MS analysis; assay type: ADME, organism-based; details: in vivo; how it was run: as §5
[30] = Dose normalized AUC (0 to 24 hrs) in Plasmodium falciparum 3D70087/N9 infected NSG mouse at 5 mg/kg, po by LC-MS/MS analysis; assay type: ADME, organism-based; details: in vivo; how it was run: as §5
[31] = Dose normalized AUC (0 to 24 hrs) in Plasmodium falciparum 3D70087/N9 infected NSG mouse at 15 mg/kg, po by LC-MS/MS analysis; assay type: ADME, organism-based; details: in vivo; how it was run: as §5
[32] = Dose normalized AUC (0 to 24 hrs) in Plasmodium falciparum 3D70087/N9 infected NSG mouse at 50 mg/kg, po by LC-MS/MS analysis; assay type: ADME, organism-based; details: in vivo; how it was run: as §5
[33] = Dose normalized AUC (0 to 24 hrs) in Plasmodium falciparum 3D70087/N9 infected NSG mouse at 100 mg/kg, po by LC-MS/MS analysis; assay type: ADME, organism-based; details: in vivo; how it was run: as §5
[34] = test system: Plasmodium falciparum; test: Antiplasmodial activity against early stage (I to III) Plasmodium falciparum NF54 gametocytes at 5 uM incubated for 48 hrs under hypoxia condition by luciferase reporter gene assay relative to control; assay type: functional
[35] = Tmax in Plasmodium falciparum 3D70087/N9 infected NSG mouse at 5 mg/kg, po by LC-MS/MS analysis; assay type: ADME, organism-based; details: in vivo; how it was run: as §4

CN1CCN(CC2CCN(c3nccc4[nH]c(-c5cc(F)cc(F)c5)nc34)CC2)CC1
IC50 [1]: 23 nM
Ratio [2]: 4.9
Time [3]: 31 h
IC50 [4]: 60 nM
IC50 [5]: 27 nM
IC50 [6]: 14000 nM
Activity [7]: Active
Cmax [8]: 600 nM
Tmax [9]: 1.7 h
half-life [10]: 32.7 h
clearance [11]: 20.2 mL/min/kg
Tmax [12]: 1.5 h
Tmax [13]: 12.5 h
Cmax [14]: 40 nM
Cmax [15]: 6680 nM
AUC [16]: 170 µM·min
AUC [17]: 969 µM·min
AUC [18]: 5142 µM·min
AUC(0-t) at 24 h [19]: 51.7 µM·h
Activity [20]: Below limit of detection
selectivity ratio [21]: > 1300
Drug recovery [22]: Active
Drug metabolism [23]: Metabolite_Detected
Time [24]: 0 h
Cmax/dose [25]: 0.05 µM·kg/mg
Cmax/dose [26]: 0.06 µM·kg/mg
Cmax/dose [27]: 0.07 µM·kg/mg
Cmax/dose [28]: 0.06 µM·kg/mg
AUC/dose [29]: 31 µM·kg·min/mg
AUC/dose [30]: 34 µM·kg·min/mg
AUC/dose [31]: 65 µM·kg·min/mg
AUC/dose [32]: 57 µM·kg·min/mg
AUC/dose [33]: 51 µM·kg·min/mg
inhibition at 5 µM [34]: < 50%
Tmax [35]: 2.5 h
